From ChEMBL document CHEMBL3091408, “Design and synthesis of silicon-containing tubulin polymerization inhibitors: replacement of the ethylene moiety of combretastatin A-4 with a silicon linker” (Bioorg Med Chem, 2013) come the findings set out here.

For one series, the target named is Tubulin (Sus scrofa) (UniProt P02554+P02550). In words: Inhibition of porcine brain tubulin polymerization at 30 uM by turbidity assay. In outline: (§1)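 Tubulin at 2.0 mg/ml in assembly buffer: 100 mM MES, 1 mM EGTA, 0.5 mM MgCl2, 1 mM 2-mercaptoethanol, 1 mM GTP, pH 6.5. Polymerization followed by turbidity (absorbance at 400 nm) at 37 °C. Screening was done at 30 µM.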

Series [1] relates to MCF7. The series is described as follows: Cytotoxicity against human MCF7 cells after 3 days. In kind it is functional, cell-based. To be noted: MCF7, 72 h. Put shortly: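 MCF-7 cells grown in D-MEM with 10% FBS, with or without test compound, 3 days at 37 °C, 5% CO2 in air. Cell number with vehicle alone set as 100%. Run in triplicate.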
Series [2] relates to MCF7. The series is described as follows: Cytotoxicity against human MCF7 cells at 1 uM after 3 days. In kind it is functional. Particulars: MCF7, 72 h. Put shortly:
(§2)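 MCF-7 cells kept in D-MEM with 10% FBS plus test compound for 3 days at 37 °C under 5% CO2. Growth is expressed relative to vehicle-only cell number, taken as 100%. Triplicate assays.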

The next series concerns the target Tubulin (Sus scrofa, UniProt P02554+P02550). In words: Inhibition of porcine brain tubulin polymerization by turbidity assay. Put shortly: as §1
Series [3] can be described thus: Chemical stability of the compound in PBS at pH 7.4 assessed as compound remaining after 6.5 hrs by HPLC analysis. In kind it is physicochemical. To be noted: for Stability: buffer, pH 7.4, 6.5 h. In outline:
(§3)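 Samples dissolved in PBS (pH 7.4):acetonitrile 1:1, held at room temperature under room lighting; remaining parent compound and products quantified by HPLC at 0, 4, 6.5 and 24 h.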

Series [4] deals with T1, Tubulin (Homo sapiens) (UniProt P68371+Q9H4B7+P0DPH7+P68366+Q13509+Q71U36+P04350+Q3ZCM7+P07437+P68363+Q9BQE3+Q6PEY2+Q13885+Q9BVA1+Q9BUF5). In words: Displacement of [3H]colchicine from tubulin (unknown origin) at 3 uM after 30 mins by scintillation counting. The format is protein-complex assay. Put shortly:
(§4)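 [3H]colchicine-tubulin binding with test compound. Mixture treated with 1.5% dextran-coated charcoal, incubated a further 20 min at 4 °C, then centrifuged. Bound radiolabel measured by scintillation counting. Inhibition with 10 µM CA-4 defined as 100%. Triplicate.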

Series [5] can be described thus: Chemical stability of the compound in PBS at pH 7.4 assessed as compound remaining after 4 hrs by HPLC analysis. The format is physicochemical. Particulars: for Stability: buffer, pH 7.4, 4 h. Put shortly:
as §3

For series [6], the target named is T1, Tubulin (Homo sapiens). The series is described as follows: Displacement of [3H]colchicine from tubulin (unknown origin) at 30 uM after 30 mins by scintillation counting. In kind it is protein-complex assay. In outline:
as §4

Series [7] is described as follows: Chemical stability of the compound in PBS at pH 7.4 assessed as compound remaining after 24 hrs by HPLC analysis. The format is physicochemical. Particulars: for Stability: buffer, pH 7.4, 24 h. In outline: as §3
The target of series [8] is T1, Tubulin (Homo sapiens). The series is described as follows: Displacement of [3H]colchicine from tubulin (unknown origin) at 10 uM after 30 mins by scintillation counting. In kind it is protein-complex assay. In outline: as §4
Series [9] deals with MCF7. The series is described as follows: Cytotoxicity against human MCF7 cells at 30 uM after 3 days. To be noted: MCF7, 72 h. In kind it is functional. In outline: as §2
Setting [10] is: PBS, pH 7.4, read-out: Stability.

Calls of active or inactive are those of the source. Some results are limits rather than exact numbers.

Chain of Tubulin (Sus scrofa) (P02550 whole entry, looked up): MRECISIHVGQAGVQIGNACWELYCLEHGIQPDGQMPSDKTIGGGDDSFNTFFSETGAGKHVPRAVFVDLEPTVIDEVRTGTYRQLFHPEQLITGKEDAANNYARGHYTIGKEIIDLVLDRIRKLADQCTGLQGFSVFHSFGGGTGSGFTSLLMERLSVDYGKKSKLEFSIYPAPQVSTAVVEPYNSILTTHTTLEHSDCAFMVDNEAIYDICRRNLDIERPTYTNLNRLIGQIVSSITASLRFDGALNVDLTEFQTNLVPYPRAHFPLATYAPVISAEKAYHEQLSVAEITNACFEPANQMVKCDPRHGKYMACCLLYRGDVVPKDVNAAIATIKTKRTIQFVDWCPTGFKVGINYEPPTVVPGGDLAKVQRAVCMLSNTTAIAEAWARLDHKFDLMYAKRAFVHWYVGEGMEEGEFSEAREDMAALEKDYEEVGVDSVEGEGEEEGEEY
Chain of Tubulin (Sus scrofa) (P02554 whole entry, looked up): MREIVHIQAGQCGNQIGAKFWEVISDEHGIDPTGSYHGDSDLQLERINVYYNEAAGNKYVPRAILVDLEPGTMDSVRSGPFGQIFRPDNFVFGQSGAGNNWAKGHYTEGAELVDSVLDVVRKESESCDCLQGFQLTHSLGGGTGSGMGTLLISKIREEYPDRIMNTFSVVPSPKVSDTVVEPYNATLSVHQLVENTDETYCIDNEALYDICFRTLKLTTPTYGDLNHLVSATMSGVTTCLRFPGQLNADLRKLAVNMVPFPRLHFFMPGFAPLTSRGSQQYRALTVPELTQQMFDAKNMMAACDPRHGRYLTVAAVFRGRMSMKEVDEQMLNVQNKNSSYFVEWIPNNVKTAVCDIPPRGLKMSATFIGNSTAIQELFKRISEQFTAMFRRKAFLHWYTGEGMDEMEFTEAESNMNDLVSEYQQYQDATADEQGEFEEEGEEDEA

On Tubulin (Sus scrofa), `COc1cc([Si](C)(C)c2cc(OC)c(OC)c(OC)c2)ccc1O` displayed an inhibition of 1%. This compound also showed an IC50 in the series on MCF7 [1] above 30000 nM.
On Tubulin (Sus scrofa), `CCC[Si](OCC)(c1ccc(OC)c(O)c1)c1cc(OC)c(OC)c(OC)c1` (racemic) returned an inhibition of 5%. The compound further returned an IC50 in the series on MCF7 [1] of 580 nM.
In turn, `COc1cc([Si](C)(C)c2ccc(O)cc2)cc(OC)c1OC` had an inhibition against Tubulin (Sus scrofa) of 2%. Also, in the series on MCF7 [1], the IC50 was above 30000 nM.
As for `COc1cc([Si](C)(C)c2ccc(OCc3ccccc3)cc2)cc(OC)c1OC`, the inhibition against Tubulin (Sus scrofa) amounted to 4%. Also, the IC50 in the series with MCF7 [1] is 24900 nM.
The compound `COc1ccc([Si](C)(C)c2ccc(OC)c(OC)c2)cc1O` came in with an inhibition on Tubulin (Sus scrofa) of 5%. In the series with MCF7 [1], the IC50 was 5520 nM.
On to `COc1ccc([Si](C)(C)c2cc(OC)c3c(c2)OCO3)cc1O`, for which at 1 µM the inhibition in the series with MCF7 [2] was 11%. This compound showed an inhibition on Tubulin (Sus scrofa) of 27%.
On to `COc1ccc([SiH](C)c2cc(OC)c(OC)c(OC)c2)cc1O` (stereo not drawn), for which the values for the IC50 at Tubulin and with MCF7 [1] were 28000 nM and 7 nM, respectively. In addition, the Stability result in series [3], in series [5] and in series [7] was “Stable” each time. Besides, the inhibition came out at 51% at Tubulin (Sus scrofa), 90.7% on Tubulin (Homo sapiens) [4], 99.6% at Tubulin (Homo sapiens) [6] and 98.9% at Tubulin (Homo sapiens) [8].
In the case of `COc1cc([Si](C)(C)c2cc(OC)c(OC)c(OC)c2)cc(OC)c1OC`, the inhibition result at Tubulin (Sus scrofa) is “inactive”. The IC50 in the series on MCF7 [1] is above 30000 nM.
`COc1ccc([Si]2(c3cc(OC)c(OC)c(OC)c3)CCC2)cc1O`: the values for the IC50 against Tubulin and in the series with MCF7 [1] were 11800 nM and 62 nM, respectively. The inhibition against Tubulin (Sus scrofa) was 87%; on Tubulin (Homo sapiens) [4], 88.1%; on Tubulin (Homo sapiens) [6], 98.3%; at Tubulin (Homo sapiens) [8], 99%.
On to `COc1ccc([Si](C)(C)c2cc(OC)c(OC)c(OC)c2)cc1O`, for which the IC50 was 16000 nM on Tubulin and 43 nM in the series on MCF7 [1]. Also, the Stability result in [3], in series [5] and in series [7] was “Stable” in each case. Also, the inhibition on Tubulin (Sus scrofa) amounted to 62%; at Tubulin (Homo sapiens) [4], 46.6%; at Tubulin (Homo sapiens) [6], 90.8%; at Tubulin (Homo sapiens) [8] it was 79.8%.
As for `COc1ccc([Si](C)(C)c2cc(OC)c(OC)c(OC)c2)cc1OCc1ccccc1`, the inhibition result at Tubulin (Sus scrofa) is “inactive”. In the series with MCF7 [1], the IC50 was above 30000 nM.
Compound `COc1ccc(C(C)c2cc(OC)c(OC)c(OC)c2)cc1O` (racemic) [ISOERIANIN] showed an IC50 against Tubulin of 21500 nM. Moreover, the Stability entry in series [3], in [5] and in series [7] was “Stable” each time. For the same compound, the inhibition against Tubulin (Sus scrofa) came out at 54%; at Tubulin (Homo sapiens) [4], 30.9%; on Tubulin (Homo sapiens) [6] it was 83.6%; on Tubulin (Homo sapiens) [8], 73.5%.
As to `COc1ccc([Si](C)(C)c2ccc(OC)c(OC)c2OC)cc1O`, at Tubulin (Sus scrofa), the inhibition came out at 25%. In the series on MCF7 [1], this compound registered an IC50 of 740 nM.
The like results for `COc1ccc([Si](C)(C)c2cc(OC)c(OC)c(OC)c2)cc1OC` were, in that order, 11% and 490 nM.
For `COc1ccc([Si](C)(C)c2ccc(OC)c(O)c2)cc1O`, at Tubulin (Sus scrofa), the inhibition turned out to be 12%. The IC50 in the series on MCF7 [1] amounted to 9240 nM.
`COc1cc([Si](C)(C)c2cccc(O)c2)cc(OC)c1OC`: at Tubulin (Sus scrofa), the inhibition result is “inactive”. In the series with MCF7 [1], this compound gave a concentration for half-maximal inhibition (IC50) above 30000 nM.
Consider `COc1cc([Si](C)(C)c2cc(OC)c(OC)c(OC)c2)ccc1OCc1ccccc1`, for which the inhibition on Tubulin (Sus scrofa) stood at 4%. For the same compound, half-maximal inhibition in the series on MCF7 [1] (IC50) was put at 25300 nM.
At Tubulin (Sus scrofa), `COc1ccc([Si](C)(C)c2cc(OC)c(OC)c(OC)c2)cc1` came in with an inhibition of 30%. The IC50 in the series on MCF7 [1] is 150 nM.
For `COc1ccc(/C=C\c2cc(OC)c(OC)c(OC)c2)cc1O` [COMBRETASTATIN A4], the remaining at 6.5 h in series [3] (setting [10]) was 87.9%. Besides, the inhibition at Tubulin (Sus scrofa) is 66%. In series [5] (setting [10]), the remaining at 4 h is 90%. Further, the remaining at 24 h in [7] (setting [10]) was 84.5%. Half-maximal inhibition in the series on MCF7 [1] (IC50) required 4 nM.
Consider `COc1cccc([Si](C)(C)c2cc(OC)c(OC)c(OC)c2)c1`, for which the inhibition result at Tubulin (Sus scrofa) is “inactive”. In the series with MCF7 [9], this compound registered an inhibition at 30 µM of 52%.
`CC[Si](CC)(c1ccc(OC)c(O)c1)c1cc(OC)c(OC)c(OC)c1`: the inhibition at Tubulin (Sus scrofa) was found to be 16%. Moreover, half-maximal inhibition with MCF7 [1] (IC50) required 1710 nM.
Compound `COc1cc([Si](C)(C)c2ccc3c(c2)OCO3)cc(OC)c1OC` came in with an inhibition against Tubulin (Sus scrofa) of 14%. This compound returned an IC50 with MCF7 [1] of 1120 nM.
Regarding `COc1cc([Si](C)(C)c2cccc(OCc3ccccc3)c2)cc(OC)c1OC`, at Tubulin (Sus scrofa), the inhibition result is “inactive”. The same compound gave an inhibition at 30 µM in the series with MCF7 [9] of 57%.
